Compound activity as filed in PubChem BioAssay.
thrombin 1536 – thrombin (human) inhibition; inhibition, % at 5 µM; AID 1046; alpha-thrombin, Boc-VPR-AMC fluorogenic substrate cleavage; 220,000 compounds, 0.26% hits;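 active = inhibition at or above 40%; inactive = inhibition below 40%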;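 note: 0% = enzyme with no compound and 100% = wells without enzyme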
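Material: human alpha-thrombin protein; Also added: Boc-VPR-AMC substrate, 15 µM final; Timing: enzyme reaction carried out at room temperature; Signal: fluorescence, ex 355 nm, em 460 nm; Measure: % inhibition of thrombin; Controls: enzyme without compound as high, wells lacking enzyme as low.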
Furin inhibitor – inhibitors of human furin. 220,000 compounds, 0.061% hits. inhibition, % at 20 µM or 30 µM. purified furin, fluorogenic substrate cleavage. AID 463115. P09958; in the data active = inhibition above about 25%
FXIa inh 1536 – blocks human coagulation factor XIa protease activity; P03951; purified FXIa, Boc-Glu-Ala-Arg-AMC fluorogenic substrate; inhibition, % at 5 µM; 220,000 compounds, 0.14% hits;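 active = inhibition of at least 40%; inactive = inhibition below 40%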;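 note: fluorescence of freed AMC excited at 355 nm; 0% = enzyme without compound and 100% = no enzyme blank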
hK5 inh – blocks human kallikrein 5 protease activity; recombinant hK5, fluorogenic AMC substrate cleavage; inhibition, % at 5 µM; 210,000 compounds, 0.59% hits; AID 873;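 active = inhibition of 40% or more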;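 note: 0% = enzyme controls without compound and 100% = no-enzyme blanks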
FXIIa inh – blocks human coagulation factor XIIa protease activity; purified FXIIa, Boc-QGR-AMC fluorogenic substrate, 2 h; inhibition, % at 5 µM; 220,000 compounds, 0.3% hits; P00748; in the data active = inhibition above about 40%;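 note: 0% = enzyme with no compound and 100% = blank without enzyme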
Target sequence (P00748 20-372 limits assumed): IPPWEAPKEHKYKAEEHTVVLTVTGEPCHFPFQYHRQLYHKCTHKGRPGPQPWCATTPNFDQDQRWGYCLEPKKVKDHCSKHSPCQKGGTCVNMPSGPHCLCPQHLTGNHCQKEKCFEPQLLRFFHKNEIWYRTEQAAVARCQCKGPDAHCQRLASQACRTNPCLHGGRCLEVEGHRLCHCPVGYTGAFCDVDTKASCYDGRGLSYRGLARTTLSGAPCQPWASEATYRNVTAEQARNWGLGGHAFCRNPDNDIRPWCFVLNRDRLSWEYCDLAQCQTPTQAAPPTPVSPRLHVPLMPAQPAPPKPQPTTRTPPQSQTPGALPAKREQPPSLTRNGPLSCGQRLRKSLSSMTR
Target sequence (P00748 373-615 limits assumed): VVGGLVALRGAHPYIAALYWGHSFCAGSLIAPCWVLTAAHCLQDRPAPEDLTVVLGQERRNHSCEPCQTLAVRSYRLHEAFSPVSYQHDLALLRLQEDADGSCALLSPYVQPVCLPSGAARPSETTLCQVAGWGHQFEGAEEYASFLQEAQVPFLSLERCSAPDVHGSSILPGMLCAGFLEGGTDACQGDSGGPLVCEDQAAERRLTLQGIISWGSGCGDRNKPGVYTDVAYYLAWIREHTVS
Active calls of the source: *; x = no result given. The list is not random: actives were taken first. Their share in the collection is about 1.1%.

SMILES	thrombin 1536	Furin inhibitor	FXIa inh 1536	hK5 inh	FXIIa inh
COc1ccc(-c2nn3cnnc3s2)cc1OC	44.6*	-18.2	12.1	129.5*	18.2
Oc1ccc(C2Nc3cccc4cccc(c34)N2)c(O)c1	66.9*	-22.6	11.3	57.0*	14.3
COc1cccc(NC(=O)Nc2ccc(Br)cn2)c1	1.3	-14.8	2.6	1.1	8.0
COc1ccc(CNC(=O)NC(C)(C)c2cccc(C(C)(C)NC(=O)NCc3ccc(OC)cc3)c2)cc1	15.5	-18.2	8.7	44.1*	30.1
CCc1nnc(NC(=O)CSc2nc3ccccc3o2)s1	10.9	-11.3	6.7	41.8*	-0.4
O=S1(=O)c2ccccc2C(CCO)N1Cc1ccccc1 (stereo not given)	1.4	-29.4	-0.8	1.6	5.1
CNC(=S)N/N=C(\C)c1ccc(C(C)(C)C)cc1	7.5	-11.3	7.0	49.2*	19.0
COc1ccc(N(C(=O)c2ccco2)S(=O)(=O)c2cccs2)cc1	17.1	-28.6	10.6	-7.6	18.7
O=C(O)c1ccc(F)c(S(=O)(=O)Nc2ccccc2Cl)c1	17.8	-16.5	2.3	85.8*	0.2
COC(=O)[C@@H](NC(=O)NCc1ccccc1Cl)C(C)C	2.7	-1.7	-7.8	-7.4	15.5
Cc1ccc(S(=O)(=O)Nc2ccc3c(c2)c2c(n3S(=O)(=O)c3ccc(C)cc3)CCCC2=O)cc1	27.0	-14.4	14.5	68.1*	12.2
CCOC(=O)c1cc(-c2ccccc2)sc1NC(=O)CN1C(=O)NC(CC)(c2ccccc2)C1=O (stereo not given)	14.2	-7.3	15.5	40.0*	17.8
COC(=O)c1cccc(NS(=O)(=O)c2ccc(OC)c(OC)c2)c1C	1.9	-5.0	-0.1	10.2	49.6*
CCOC(=O)c1c(NC(=O)CSc2nc3ccccc3s2)sc(C(C)=O)c1C	5.1	-16.2	9.4	47.3*	17.3
Cn1c(SCC(=O)NC2CCCC2)nnc1-c1ccc(S(=O)(=O)N2CCOCC2)cc1	44.9*	-20.4	-12.0	-13.9	-3.4
COC(=O)CSc1nc2cc(OC)ccc2n1C	3.2	-3.1	7.3	0.9	11.1
Cn1c(=N)n(CC(=O)c2cccs2)c2ccccc21	14.4	-4.8	-2.7	45.0*	16.1
CC(C)C(NC(=O)CC12CC3CC(CC(C3)C1)C2)C(=O)O (stereo not given)	-0.3	-13.7	15.1	5.6	46.7*
O=C1CC(O)(C(F)(F)F)Oc2c1ccc1ccccc21 (stereo not given)	29.5	-44.3	8.2	92.8*	14.9
CSS(=O)(=O)c1cccc2cccnc12	-5.0	-14.3	-7.1	-5.0	1.8
O=C(Cc1ccccc1)Nc1ccccc1C(=O)N1CCCCCC1	-1.5	-17.1	-6.3	-24.1	-3.4
C=C(C)c1cccc(C(C)(C)NC(=O)NCc2ccc(OC)cc2)c1	-8.0	-1.3	4.0	-4.9	2.2
CCC(=O)N1c2ccccc2NC2=C(C(=O)CCC2)C1c1ccc(N(C)C)cc1 (stereo not given)	13.9	-9.9	4.8	43.2*	8.9
COC(=O)c1nc(N)sc1C	-5.1	-17.7	-5.0	-5.0	3.5
CN(Cc1nc(-c2cccs2)no1)CC1COCCO1 (stereo not given)	1.9	-23.0	3.6	x	12.5
SMILES	thrombin 1536	Furin inhibitor	FXIa inh 1536	hK5 inh	FXIIa inh
O=C(NCCCN1CCCC1)c1ccc2c(Cl)c3c(nc2c1)CCCC3	2.9	-19.9	-3.9	0.8	41.2*
CSc1nc2c(cc1C#N)CCC2	-0.1	-16.9	0.4	0.4	9.2
CNC(=O)COC(=O)c1cc(-c2ccco2)nc2ccccc12	16.3	2.2	32.0	27.9	51.3*
COc1cc2ccccc2cc1C(=O)NC(=S)Nc1cc(C(=O)O)ccc1C	-15.1	-10.9	-0.7	-4.0	98.9*
CC(=O)Nc1ccc(NC(=O)CCn2c(=S)oc3ccccc32)cc1	28.1	-19.6	26.4	19.1	48.8*
CCN(CC)CCCNCC(=O)Nc1ccc(OC)c(Cl)c1	10.9	-8.5	39.9	41.5*	37.1
CCCC(c1nnnn1Cc1cccs1)N1CCN(C2CCCC2)CC1 (stereo not given)	-3.9	-15.2	1.6	1.3	7.6
Cc1ccc(C(C)C)c(OCc2nc(-c3nonc3N)no2)c1	9.6	-14.2	-1.1	53.9*	21.8
CCO[C@@H]1OC(C(=O)N2CCOCC2)=C[C@H](c2ccccc2)[C@H]1CCCO	-5.4	-32.6	-1.2	0.4	11.5
Cc1cc(F)ccc1S(=O)(=O)Nc1ccccc1C(=O)NCc1ccccn1	36.2	-7.6	34.3	49.9*	28.8
CCN(CC)CCCNC(=O)c1ccc2c(Cl)c3c(nc2c1)CCCC3	11.5	-22.0	-4.8	-3.3	6.5
CN=C1SC(CC(=O)Nc2ccc(F)cc2F)C(=O)N1/N=C/c1ccc(OC(F)F)c(OC)c1 (stereo not given)	-3.5	-29.1	-2.8	-1.0	7.1
Nc1nnc(SCCCC(=O)c2ccccc2)s1	45.7*	-10.2	-10.9	16.9	-2.0
Cc1nn(-c2ccccc2)c(Cl)c1/C=N/NC(=O)c1cccnc1	-2.2	2.6	4.9	-10.0	-0.1
COC(=O)c1cccc(NS(=O)(=O)c2ccc(OC)cc2)c1C	0.0	-9.5	6.6	-12.5	14.6
CCOc1ccccc1NC(=O)C1CCCN(S(=O)(=O)c2cccc3nsnc23)C1 (stereo not given)	10.7	-11.9	11.3	121.2*	22.7
Cc1nnc(-c2ccc(Oc3ccc(Br)cc3)c([N+](=O)[O-])c2)o1	-3.3	-18.3	6.2	-16.3	8.2
Cc1nn(C)c(Cl)c1CN1CCN(C2CCCC2)C(CCO)C1 (stereo not given)	-8.8	-20.3	-3.2	-1.8	3.4
CCCCNc1n[n+](C)c(-c2cccc(C)c2)s1	2.4	-20.9	2.0	3.0	8.7
COc1ccc(NS(=O)(=O)c2cccc(C(=O)OCC(=O)Nc3cc(C)on3)c2)cc1	-2.5	-17.4	-7.4	-21.9	6.6
CCOC(=O)C1CCN(C(=O)c2cc(C)n(C(C)(C)C)n2)CC1	-5.0	-17.0	-0.8	0.3	3.6
COc1ccccc1NC(=O)C1C2CCCCC21 (stereo not given)	103.6*	-22.7	11.5	61.4*	22.3
CC1(C)C2CC=C(/C=N/n3cnnc3)C1C2 (stereo not given)	1.8	-10.4	16.7	3.1	48.7*
COc1ccc(-c2csc(N)n2)cc1F	-18.6	-18.5	-11.1	-6.2	1.4
Cc1ccc(Cl)cc1N1CCN(C(=O)CN2C(=O)c3cccc4cccc2c34)CC1	23.6	-8.2	4.1	62.5*	6.8
SMILES	thrombin 1536	Furin inhibitor	FXIa inh 1536	hK5 inh	FXIIa inh
CCOC(=O)c1c(-c2ccccc2)csc1NC(=O)CCN1CCOCC1	-2.7	-8.0	7.5	-11.7	8.0
COc1ccc(OC)c(NC(=O)c2ccc(CSc3ncccn3)cc2)c1	-9.4	-19.0	-6.2	-4.8	1.5
COC(=O)CN1C(=O)C(O)(CC(=O)c2cccc(Br)c2)c2ccccc21 (stereo not given)	-1.1	-20.6	3.6	-7.9	14.0
COC(=O)CN1C(=O)C(O)(CC(=O)c2ccc(Cl)cc2)c2ccccc21 (stereo not given)	41.3*	-16.6	7.4	7.8	8.8
COc1ccccc1CNC(=O)C(NC(=O)c1ccc(C)cc1)C(C)C (stereo not given)	17.2	-7.9	23.9	13.0	27.9
CCNc1nc(NC(C)C)nc(OCCNS(=O)(=O)c2cc(C)ccc2C)n1	-1.4	-20.3	8.7	-4.4	14.1
